{
  "source": "paper PMC6868502",
  "about": "(Journal of natural products, 2018)",
  "key": {"[1]": {"assay": "Plasma protein binding", "assay_type": "in vitro ADME"}, "[2]": {"assay": "Pharmacokinetics in mice", "assay_type": "in vivo", "settings": "mice dosed at 2 mg/kg"}, "[3]": {"assay": "Aqueous solubility", "assay_type": "physicochemical"}, "[4]": {"test_system": "histone acetylation", "settings": "cited from earlier work"}, "[5]": {"test_system": "GM18453 skin fibroblast cell line (I1061T mutation on both alleles of NPC1)", "assay": "Filipin staining of unesterified cholesterol in NPC1 mutant fibroblasts", "assay_type": "cell-based, human", "settings": "GM18453 cells; for concentration at which the lowest filipin area/cell is achieved: dose range 1 nM to 5 μM; for concentration giving significant rescue of cholesterol accumulation (as low as): filipin fluorescence images"}, "[6]": {"test_system": "NPC1 protein in GM18453 fibroblasts", "assay": "NPC1 protein expression, Western blot after peptide:N-glycosidase F treatment", "assay_type": "cell-based, human", "settings": "48 hours", "how_it_was_run": "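NPC1-mutant GM18453 fibroblasts exposed for 48 h at 37°C, 5% CO2 to test compound (50 nM), SAHA (5 μM) or 0.1% v/v DMSO, then lysed in RIPA with protease inhibitors. Lysate (25 μg) digested with PNGase F (1000 U) in SDS, DTT and Tris-HCl pH 8, overnight (~18 h) at 37°C. Immunoblot with rabbit anti-NPC1, ECL on film. Densitometry normalised to actin, relative to DMSO; four independent experiments; SD; t-test.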"}, "[7]": {"test_system": "low-density lipoprotein (LDL) receptor", "settings": "ref 5; cited from earlier work"}, "[8]": {"test_system": "Caco-2 cell line", "assay": "Caco-2 permeability", "assay_type": "in vitro ADME"}, "[9]": {"assay": "Liver microsome stability", "assay_type": "in vitro ADME"}, "[10]": {"test_system": "NPC1 protein in GM18453 fibroblasts", "assay": "NPC1 protein expression, Western blot after endoglycosidase H treatment", "assay_type": "cell-based, human", "settings": "48 hours; for levels of the 250 kDa NPC1 isoform: SAHA 5 μM or GEX1A 50 nM"}, "[11]": {"test_system": "GM18407 fibroblast cell line (NPC1 R404Q, M1142T)", "settings": "GM18407 cells; cited from earlier work"}, "[12]": {"test_system": "GM18407 fibroblast cell line (NPC1 R404Q, M1142T)", "assay": "Filipin staining of cholesterol accumulation in GM18407 fibroblasts", "assay_type": "cell-based, human", "settings": "GM18407 cells, even at high concentrations"}, "[13]": {"test_system": "GM18453 skin fibroblast cell line (I1061T mutation on both alleles of NPC1)", "settings": "several NPC1 mutant cell lines, including GM18453; cited from earlier work"}},
  "note": "Like-named read-outs stand apart in the source and are kept apart here.",
  "data": [
    {"molecule": "CO[C@H]([C@@H](C)[C@H]1O[C@]1(C)C[C@H](C)/C=C/C=C(\\C)[C@H]1O[C@@H](CC(=O)O)CC[C@@H]1C)[C@@H](C)O", "note": "[Compound 1, GEX1A]", "values": [
      {"measurement": "plasma protein binding profile", "setting": "[1]", "value": "excellent plasma protein binding profile"},
      {"measurement": "half-life", "setting": "[2]", "value": "long half-life"},
      {"measurement": "aqueous solubility", "setting": "[3]", "value": "exceptional aqueous solubility"},
      {"measurement": "effect on histone acetylation", "setting": "[4]; ref 5", "value": "does not affect histone acetylation"},
      {"measurement": "effect on histone acetylation", "setting": "[4]; ref 32", "value": "no effect on histone acetylation"},
      {"measurement": "effects on cell and nuclei shape (cellular toxicity)", "setting": "[5]; 5 μM", "value": "detrimental effects on cell and nuclei shape"},
      {"measurement": "concentration at which the lowest filipin area/cell is achieved", "setting": "[5]; 48 hours", "value": 50, "unit": "nM"},
      {"measurement": "concentration giving significant rescue of cholesterol accumulation (as low as)", "setting": "[5]; 48 hours", "value": 50, "unit": "nM"},
      {"measurement": "expression of the highly glycosylated 180 kDa NPC1 isoform", "setting": "[6]; GEX1A 50 nM, PNGase F experiment", "value": "clear increase"},
      {"measurement": "level of NPC1 protein expression including both the 250 and 120 kDa isoforms", "setting": "[6]; GEX1A 50 nM, PNGase F, vs DMSO", "value": "significant increase"},
      {"measurement": "expression of the LDL receptor", "setting": "[7]", "value": "increased expression"},
      {"measurement": "permeability", "setting": "[8]; Caco-2", "value": "reasonably permeable"},
      {"measurement": "efflux", "setting": "[8]; Caco-2 cell line", "value": "no evidence of efflux"},
      {"measurement": "stability in liver microsomes", "setting": "[9]", "value": "quite stable"},
      {"measurement": "expression of the 180 kDa NPC1 species", "setting": "[10]; GEX1A 50 nM, vs DMSO", "value": "increases the expression of the 180 kDa species"},
      {"measurement": "levels of the 250 kDa NPC1 isoform", "setting": "[10]; vs DMSO", "value": "did not cause a significant increase"}
    ]},
    {"molecule": "COC(=O)C[C@H]1CC[C@H](C)[C@@H](/C(C)=C/C=C/[C@@H](C)C[C@@]2(C)O[C@@H]2[C@H](C)[C@@H](OC)[C@@H](C)O)O1", "note": "[Compound 2, Methyl 2-((2R,5S,6S)-6-((S,2E,4E)-7-((2R,3R)-3-((2R,3R,4R)-4-hydroxy-3-methoxypentan-2-yl)-2-methyloxiran-2-yl)-6-methylhepta-2,4-dien-2-yl)-5-methyltetrahydro-2H-pyran-2-yl) acetate]", "values": [
      {"measurement": "concentration at which the lowest filipin area/cell is achieved", "setting": "[5]; 48 hours", "value": 50, "unit": "nM"},
      {"measurement": "concentration giving significant rescue of cholesterol accumulation (as low as)", "setting": "[5]; 48 hours", "value": 50, "unit": "nM"}
    ]},
    {"molecule": "COC(=O)C[C@H]1CC[C@H](C)[C@@H](/C(C)=C/C=C/[C@@H](C)C[C@@]2(C)O[C@@H]2[C@H](C)[C@@H](OC)[C@@H](C)OC(C)=O)O1", "note": "[Compound 3, Methyl 2-((2R,5S,6S)-6-((S,2E,4E)-7-((2R,3R)-3-((2R,3R,4R)-4-acetoxy-3-methoxypentan-2-yl)-2-methyloxiran-2-yl)-6-methylhepta-2,4-dien-2-yl)-5-methyltetrahydro-2H-pyran-2-yl) acetate]", "values": [
      {"measurement": "concentration at which the lowest filipin area/cell is achieved", "setting": "[5]; 48 hours", "value": 50, "unit": "nM"},
      {"measurement": "concentration giving significant rescue of cholesterol accumulation (as low as)", "setting": "[5]; 48 hours", "value": 50, "unit": "nM"}
    ]},
    {"molecule": "COC(=O)C[C@H]1CC[C@H](C)[C@@H](/C(C)=C/C=C/[C@@H](C)C[C@@]2(C)O[C@@H]2[C@H](C)[C@@H](OC)C(C)=O)O1", "note": "[Compound 4, Methyl 2-((2R,5S,6S)-6-((S,2E,4E)-7-((2R,3R)-3-((2S,3R)-3-methoxy-4-oxopentan-2-yl)-2-methyloxiran-2-yl)-6-methylhepta-2,4-dien-2-yl)-5-methyltetrahydro-2H-pyran-2-yl)acetate]", "values": [
      {"measurement": "cholesterol clearance compared to vehicle treatment", "setting": "[5]; 50 nM, 48 hours, filipin", "value": "Some cholesterol clearance"}
    ]},
    {"molecule": "O=C(CCCCCCC(=O)Nc1ccccc1)NO", "note": "[SAHA, suberoylanilide hydroxamic acid, reference compound]", "values": [
      {"measurement": "effect on lysosomal cholesterol accumulation", "setting": "[11]", "value": "no effect on lysosomal cholesterol accumulation"},
      {"measurement": "levels of the 250 kDa NPC1 isoform", "setting": "[6]; SAHA 5 μM, PNGase F experiment, vs DMSO", "value": "moderate increase"},
      {"measurement": "rescue of the disease phenotype (cholesterol accumulation)", "setting": "[12]", "value": "neither SAHA nor compounds 1 – 4 were able to effectively rescue the disease phenotype"},
      {"measurement": "reversal of cholesterol accumulation in NPC1 mutant cell lines", "setting": "[13]", "value": "effective in reversing cholesterol accumulation"},
      {"measurement": "levels of the 250 kDa NPC1 isoform", "setting": "[10]; vs DMSO", "value": "increases the expression of the larger (250 kDa) isoform"},
      {"measurement": "increase in the levels of total NPC1 protein", "setting": "[10]; SAHA 5 μM, Endo H, densitometry vs DMSO", "value": "approximately twofold"}
    ]}
  ]
}
